In ChEMBL document CHEMBL1914366, “Bioassay-guided identification of an anti-inflammatory prenylated acylphloroglucinol from Melicope ptelefolia and molecular insights into its interaction with 5-lipoxygenase” (Bioorg Med Chem, 2011):
Calls of active or inactive are those of the source. No cut-off for these calls is given here.

Legend:
[1] = Inhibition of soybean 15-LOX type 1-B assessed as inhibition of conversion of linoleic acid to (9Z,11E)-(13S)-13-hydroperoxyoctadeca-9,11-dienoate preincubated for 10 mins before substrate addition measured after 6 mins by spectrophotometry; set-up: species or system Glycine max
Procedure, shortened: (§1)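 Soybean lipoxygenase type I-B (80 U/well) in sodium phosphate buffer (100 mM, pH 8.0) was incubated with sample in MeOH for 10 min at 25 °C. Linoleic acid was then added and A234 was followed for 6 min. Samples were run in triplicate. Pure compounds were screened at a final 25 µg/mL.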

Glycine max = assay: Inhibition of soybean 15-LOX type 1-B assessed as inhibition of conversion of linoleic acid to (9Z,11E)-(13S)-13-hydroperoxyoctadeca-9,11-dienoate at 25 ug/ml preincubated for 10 mins before substrate addition measured after 6 mins by spectrophotometry; procedure, shortened: as §1
[2] = biological target: T1, Prostaglandin G/H synthase 2 (Homo sapiens) (UniProt P35354); assay: Inhibition of human recombinant COX2 expressed in insect Sf21 cells assessed as inhibition of conversion of arachidonic acid to PGE2 at 10 uM preincubated for 15 mins before substrate addition measured after 5 mins by enzyme immunoassay
T1 sequence (whole entry): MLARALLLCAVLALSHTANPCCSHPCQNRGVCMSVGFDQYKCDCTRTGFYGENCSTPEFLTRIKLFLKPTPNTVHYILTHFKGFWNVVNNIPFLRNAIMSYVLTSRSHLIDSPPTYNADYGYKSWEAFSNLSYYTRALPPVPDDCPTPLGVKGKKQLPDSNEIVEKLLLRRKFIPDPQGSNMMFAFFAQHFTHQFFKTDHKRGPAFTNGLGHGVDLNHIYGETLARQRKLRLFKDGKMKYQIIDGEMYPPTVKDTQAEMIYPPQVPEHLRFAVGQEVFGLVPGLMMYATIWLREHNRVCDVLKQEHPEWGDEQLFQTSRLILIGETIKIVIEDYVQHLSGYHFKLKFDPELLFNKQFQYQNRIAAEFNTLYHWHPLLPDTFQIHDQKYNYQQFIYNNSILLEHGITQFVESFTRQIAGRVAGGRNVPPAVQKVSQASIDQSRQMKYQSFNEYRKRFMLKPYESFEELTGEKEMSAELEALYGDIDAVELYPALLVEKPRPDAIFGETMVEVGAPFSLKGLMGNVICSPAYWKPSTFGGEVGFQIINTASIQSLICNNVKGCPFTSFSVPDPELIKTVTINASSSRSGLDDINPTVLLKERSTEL
Procedure, shortened: (§2)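 Human recombinant COX-2 expressed in Sf21 cells (0.11 U) was preincubated with compound or vehicle, 1 mM reduced GSH, 500 µM phenol and 1 µM hematin in Tris-HCl (100 mM, pH 7.7) for 15 min at 37 °C. Arachidonic acid (0.3 mM) was added for 5 min and the reaction was stopped with 1 N HCl. After centrifugation, PGE2 was measured by EIA.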

[3] = biological target: T2, Prostaglandin G/H synthase 1 (Homo sapiens, UniProt P23219); assay: Inhibition of COX1 in human platelets assessed as inhibition of conversion of arachidonic acid to PGE2 at 0.1 uM preincubated for 15 mins before substrate addition measured after 15 mins by enzyme immunoassay
Procedure, shortened: (§3)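 Human platelets (5 × 10^7/ml) in HBSS (15 mM, pH 7.4) were incubated with compound or vehicle for 15 min at 37 °C. Arachidonic acid (100 µM) was added for 15 min and the reaction was stopped with 1 N HCl. PGE2 was measured by EIA. The assay was run by a contract laboratory.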

[4] = biological target: T1, Prostaglandin G/H synthase 2 (Homo sapiens); assay: Inhibition of human recombinant COX2 expressed in insect Sf21 cells assessed as inhibition of conversion of arachidonic acid to PGE2 at 0.1 uM preincubated for 15 mins before substrate addition measured after 5 mins by enzyme immunoassay; procedure, shortened: as §2
[5] = biological target: T3, Prostaglandin G/H synthase 2 (Homo sapiens, UniProt P35354); assay: Inhibition of human recombinant COX2 expressed in insect Sf21 cells assessed as inhibition of conversion of arachidonic acid to PGE2 preincubated for 15 mins before substrate addition measured after 5 mins by enzyme immunoassay; procedure, shortened: as §2
T3 sequence (P35354 whole entry): T1 sequence (whole entry)

[6] = Cytotoxicity against NMRI mouse macrophages by MTT assay; format: cell-based; conditions: macrophage
Procedure, shortened: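 Macrophages from the 5-LOX assay wells were used after supernatant collection. Cells received MTT (5 mg/ml in PBS, 20 µl/well) for 4 h at 37 °C, then the formazan was dissolved in DMSO and absorbance was read at 550 nm. Values are mean ± S.D., mostly from triplicate determinations.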

[7] = biological target: T4, Polyunsaturated fatty acid 5-lipoxygenase (Homo sapiens) (UniProt P09917); assay: Inhibition of human 5-LOX in human peripheral blood mononuclear leukocytes assessed as inhibition of calymycin A23187 stimulated LTB4 production at 1 uM preincubated for 15 mins before stimulation measured after 15 mins by enzyme immunoassay
T4 sequence (whole entry): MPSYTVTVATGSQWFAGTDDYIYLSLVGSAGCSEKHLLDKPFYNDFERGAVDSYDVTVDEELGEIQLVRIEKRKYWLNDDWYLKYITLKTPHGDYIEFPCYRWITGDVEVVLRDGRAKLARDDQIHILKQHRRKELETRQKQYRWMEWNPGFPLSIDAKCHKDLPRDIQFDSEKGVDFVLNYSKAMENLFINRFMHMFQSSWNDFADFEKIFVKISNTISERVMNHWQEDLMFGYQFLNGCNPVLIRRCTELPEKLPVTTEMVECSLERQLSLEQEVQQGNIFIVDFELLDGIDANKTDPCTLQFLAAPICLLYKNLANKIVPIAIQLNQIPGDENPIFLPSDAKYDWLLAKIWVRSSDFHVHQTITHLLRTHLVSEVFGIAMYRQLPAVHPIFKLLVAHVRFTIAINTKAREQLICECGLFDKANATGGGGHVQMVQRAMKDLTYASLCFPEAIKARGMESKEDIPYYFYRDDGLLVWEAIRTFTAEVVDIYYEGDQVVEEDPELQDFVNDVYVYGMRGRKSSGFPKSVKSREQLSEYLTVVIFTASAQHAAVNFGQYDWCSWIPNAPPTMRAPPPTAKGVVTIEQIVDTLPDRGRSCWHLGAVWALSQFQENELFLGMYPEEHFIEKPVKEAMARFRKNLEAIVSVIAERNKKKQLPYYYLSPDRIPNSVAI
Procedure, shortened: (§4)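 Human peripheral blood mononuclear leukocytes (5 × 10^6 cells/ml) in HBSS were preincubated with compound or vehicle for 15 min at 37 °C. Calcimycin (A23187, 30 µM) was added for a further 15 min and the reaction was stopped with 1 N HCl. LTB4 was quantified by EIA. The assay was run by a contract laboratory.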

[8] = biological target: T4, Polyunsaturated fatty acid 5-lipoxygenase (Homo sapiens); assay: Inhibition of human 5-LOX in human peripheral blood mononuclear leukocytes assessed as inhibition of calymycin A23187 stimulated LTB4 production at 10 nM preincubated for 15 mins before stimulation measured after 15 mins by enzyme immunoassay; procedure, shortened: as §4
[9] = biological target: T1, Prostaglandin G/H synthase 2 (Homo sapiens); assay: Inhibition of human recombinant COX2 expressed in insect Sf21 cells assessed as inhibition of conversion of arachidonic acid to PGE2 at 1 uM preincubated for 15 mins before substrate addition measured after 5 mins by enzyme immunoassay; procedure, shortened: as §2
[10] = biological target: T2, Prostaglandin G/H synthase 1; assay: Inhibition of COX1 in human platelets assessed as inhibition of conversion of arachidonic acid to PGE2 at 1 uM preincubated for 15 mins before substrate addition measured after 15 mins by enzyme immunoassay; procedure, shortened: as §3
[11] = Metal chelating activity of the compound assessed as formation of iron complex in PBS at pH 7.4 at 50 uM after 10 secs by UV-vis spectrometry in presence of 100 uM FeSO4; format: functional
Procedure, shortened: (§5)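 Compound was taken from a 1 mM methanol stock and diluted to 50 µM in PBS (10 mM, pH 7.4). Salt solution (CuSO4, FeCl3 or FeSO4) was added at 50 or 100 µM. Absorption spectra from 200–600 nm were recorded after 10 s and compared with the compound alone.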

[12] = tested on: Radical scavenging activity; assay: Antioxidant activity assessed as DPPH radical scavenging activity; format: functional
Procedure, shortened: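 DPPH radical scavenging run by a previously published method, with quercetin as positive control; triplicate tests, with absorbances averaged before calculating activity.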

[13] = biological target: T5, Polyunsaturated fatty acid 5-lipoxygenase (Homo sapiens, UniProt P09917); assay: Inhibition of human 5-LOX in human peripheral blood mononuclear leukocytes assessed as inhibition of calymycin A23187-stimulated LTB4 production preincubated for 15 mins before stimulation measured after 15 mins by enzyme immunoassay; procedure, shortened: as §4
T5 sequence (P09917 whole entry): T4 sequence (whole entry)

[14] = biological target: T2, Prostaglandin G/H synthase 1; assay: Inhibition of COX1 in human platelets assessed as inhibition of conversion of arachidonic acid to PGE2 preincubated for 15 mins before substrate addition measured after 15 mins by enzyme immunoassay; procedure, shortened: as §3
[15] = Metal chelating activity of the compound assessed as formation of copper complex in PBS at pH 7.4 at 50 uM after 10 secs by UV-vis spectrometry in presence of 100 uM CuSO4; format: functional; procedure, shortened: as §5
[16] = biological target: T2, Prostaglandin G/H synthase 1; assay: Inhibition of COX1 in human platelets assessed as inhibition of conversion of arachidonic acid to PGE2 at 10 uM preincubated for 15 mins before substrate addition measured after 15 mins by enzyme immunoassay; procedure, shortened: as §3
[17] = biological target: T2, Prostaglandin G/H synthase 1; assay: Inhibition of COX1 in human platelets assessed as inhibition of conversion of arachidonic acid to PGE2 at 10 nM preincubated for 15 mins before substrate addition measured after 15 mins by enzyme immunoassay; procedure, shortened: as §3
[18] = biological target: T4, Polyunsaturated fatty acid 5-lipoxygenase (Homo sapiens); assay: Inhibition of human 5-LOX in human peripheral blood mononuclear leukocytes assessed as inhibition of calymycin A23187 stimulated LTB4 production at 10 uM preincubated for 15 mins before stimulation measured after 15 mins by enzyme immunoassay; procedure, shortened: as §4
[19] = biological target: T6, Polyunsaturated fatty acid 5-lipoxygenase (Mus musculus, UniProt P48999); assay: (§6) Inhibition of 5-LOX in calcium ionophore A23187-stimulated NMRI mouse macrophage assessed as inhibition of LTC4 production preincubated for 60 mins before stimulation measured after 2 hrs by ELISA
T6 sequence (P48999 whole entry): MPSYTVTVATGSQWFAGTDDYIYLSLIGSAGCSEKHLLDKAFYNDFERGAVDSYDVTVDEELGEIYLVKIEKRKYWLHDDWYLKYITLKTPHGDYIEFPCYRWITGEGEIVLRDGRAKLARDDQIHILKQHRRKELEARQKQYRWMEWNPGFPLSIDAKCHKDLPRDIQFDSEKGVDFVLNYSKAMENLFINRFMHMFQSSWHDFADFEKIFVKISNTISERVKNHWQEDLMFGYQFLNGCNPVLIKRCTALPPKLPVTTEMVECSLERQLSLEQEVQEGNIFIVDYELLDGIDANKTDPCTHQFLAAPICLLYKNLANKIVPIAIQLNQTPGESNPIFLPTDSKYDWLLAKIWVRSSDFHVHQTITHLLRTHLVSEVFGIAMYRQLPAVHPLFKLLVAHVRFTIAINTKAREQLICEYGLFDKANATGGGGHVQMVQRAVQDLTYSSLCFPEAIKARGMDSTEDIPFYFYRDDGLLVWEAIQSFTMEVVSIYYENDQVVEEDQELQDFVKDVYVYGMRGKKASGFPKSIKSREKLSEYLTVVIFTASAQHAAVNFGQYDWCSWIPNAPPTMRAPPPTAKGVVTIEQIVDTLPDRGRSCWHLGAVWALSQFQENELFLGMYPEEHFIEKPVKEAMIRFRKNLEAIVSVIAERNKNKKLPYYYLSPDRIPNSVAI
Procedure, shortened: (§7)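 Male NMRI mice (20 ± 5 g) were given 1 ml thioglycolate ip and peritoneal macrophages were lavaged with PBS 3 days later. Cells were adhered overnight at 5 × 10^5 cells/well and then moved to serum-free DMEM. Compound was added for 60 min at 37 °C, then A23187 to a final 10^-6 M for 2 h. Supernatant cysLTs were measured by ELISA against a standard curve. Values are mean ± S.D., mostly triplicate, compared by unpaired t-test.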

[20] = biological target: T7, Polyunsaturated fatty acid 5-lipoxygenase (Mus musculus) (UniProt P48999); assay: as §6; procedure, shortened: as §7
T7 sequence (whole entry): T6 sequence (P48999 whole entry)

[21] = biological target: T4, Polyunsaturated fatty acid 5-lipoxygenase (Homo sapiens); assay: Inhibition of human 5-LOX in human peripheral blood mononuclear leukocytes assessed as inhibition of calymycin A23187 stimulated LTB4 production at 0.1 uM preincubated for 15 mins before stimulation measured after 15 mins by enzyme immunoassay; procedure, shortened: as §4
[22] = Metal chelating activity of the compound assessed as formation of iron complex in PBS at pH 7.4 at 50 uM after 10 secs by UV-vis spectrometry in presence of 100 uM FeCl3; format: functional; procedure, shortened: as §5
[23] = biological target: T1, Prostaglandin G/H synthase 2 (Homo sapiens); assay: Inhibition of human recombinant COX2 expressed in insect Sf21 cells assessed as inhibition of conversion of arachidonic acid to PGE2 at 10 nM preincubated for 15 mins before substrate addition measured after 5 mins by enzyme immunoassay; procedure, shortened: as §2

T2 sequence (P23219 whole entry): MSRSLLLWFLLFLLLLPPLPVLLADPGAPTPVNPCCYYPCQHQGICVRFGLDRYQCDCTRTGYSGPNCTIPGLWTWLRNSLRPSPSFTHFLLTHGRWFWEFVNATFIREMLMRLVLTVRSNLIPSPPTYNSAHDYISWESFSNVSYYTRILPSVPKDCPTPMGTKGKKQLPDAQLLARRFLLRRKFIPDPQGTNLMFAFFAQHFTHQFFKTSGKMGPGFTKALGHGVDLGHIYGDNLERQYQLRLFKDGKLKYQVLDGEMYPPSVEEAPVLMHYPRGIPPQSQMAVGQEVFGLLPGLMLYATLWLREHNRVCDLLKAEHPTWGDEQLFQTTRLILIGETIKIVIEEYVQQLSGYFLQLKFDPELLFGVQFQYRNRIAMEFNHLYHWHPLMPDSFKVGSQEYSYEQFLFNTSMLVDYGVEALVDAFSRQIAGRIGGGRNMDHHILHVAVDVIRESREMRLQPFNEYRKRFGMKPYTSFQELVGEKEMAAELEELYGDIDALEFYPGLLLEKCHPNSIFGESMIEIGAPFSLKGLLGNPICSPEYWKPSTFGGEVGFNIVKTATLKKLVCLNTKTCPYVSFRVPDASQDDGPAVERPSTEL

CC(Cc1ccc(O)c(O)c1)C(C)Cc1ccc(O)c(O)c1 (stereo unspecified) [NORDIHYDROGUAIARETIC ACID]
IC50 [1]: 9.82 µM | inhibition (Glycine max): 88.8%

CC(=O)c1c(O)cc(O)c(C/C=C(\C)CCC=C(C)C)c1O
inhibition [2]: 100% | inhibition [3]: -1% | inhibition [4]: 28% | IC50 [5]: 0.4 µM | Activity [6]: Non-toxic | inhibition [7]: 75% | inhibition [8]: 6% | inhibition [9]: 60% | inhibition [10]: -9% | Activity [11]: inactive | IC50 [12]: 46 µM | IC50 [13]: 0.42 µM | IC50 [14]: 6.9 µM | Activity [15]: inactive | inhibition [16]: 91% | inhibition [17]: -5% | IC50 [1]: 20.4 µM | inhibition [18]: 102% | IC50 [19]: 1.8 µM | inhibition [20]: Dose-dependent effect | inhibition [21]: 13% | Activity [22]: inactive | inhibition [23]: 14%

O=c1c(O)c(-c2ccc(O)c(O)c2)oc2cc(O)cc(O)c12 [QUERCETIN]
IC50 [12]: 6.91 µM
